Assay results as given in ChEMBL document CHEMBL1145831 (J Med Chem, 2003).

Legend:
Mus musculus [1] = experiment: Ratio of the median tumor weight in the treatment group over the median tumor weight in the control group on a schedule of 1-6 days and at a total dose of 72 mg/kg; format: functional
Procedure, shortened: (§1)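 Panc-03 murine pancreatic adenocarcinoma in mice, with injectable solutions prepared in water from stock and given within 20 min; chlorohydrins were acidified with 0.05% citric acid. %T/C is median tumor weight of the treated group over that of the control group × 100, calculated when control median tumor weight reaches 1 g. T/C ≤ 42% is taken as significant activity.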

Mus musculus [2] = experiment: In vivo antitumor activity against murine pancreatic adenocarcinoma and measured as % weight loss on a schedule of 1-6 days and at a total dose of 162 mg/kg; format: functional
Procedure, shortened: (§2)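 Mice bearing drug-sensitive murine pancreatic adenocarcinoma Panc-03 were dosed on the listed days at the listed total doses. Dosing solutions were made in water from stock solutions and injected within 20 min. Chlorohydrin solutions were acidified with 0.05% citric acid. Tolerance was recorded as body weight loss and number of deaths.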

Mus musculus [3] = experiment: Ratio of the median tumor weight in the treatment group over the median tumor weight in the control group on a schedule of 1-6 days and at a total dose of 162 mg/kg; format: functional; procedure, shortened: as §1
Mus musculus [4] = experiment: In vivo antitumor activity against murine pancreatic adenocarcinoma and measured as number of deaths on a schedule of 1-6 days and at a total dose of 162 mg/kg; format: ADME, organism-based; parameters: dose 162 mg/kg; procedure, shortened: as §2
Mus musculus [5] = experiment: In vivo antitumor activity against murine pancreatic adenocarcinoma and measured as number of deaths on a schedule of 1-6 days and at a total dose of 72 mg/kg; format: ADME, organism-based; parameters: dose 72 mg/kg; procedure, shortened: as §2
CCRF-CEM = experiment: In vitro growth inhibitory activity in the human CCRF-CEM leukemia cell line.; format: functional, cell-based
Procedure, shortened: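 CCRF-CEM human leukemia cells in log phase, 4.8 × 10⁴ cells per 2 mL well. Medium was RPMI-1640 with 10% dialyzed FBS and 25 mM HEPES. Compounds were serially diluted 1:3 in DMSO and added to duplicate wells, with DMSO-only controls, at 0.5% final DMSO. Cells were exposed 72 h at 37 °C in humidified 5% CO₂, then counted. IC50 in nM.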

Mus musculus [6] = experiment: In vivo antitumor activity against murine pancreatic adenocarcinoma and measured as % weight loss on a schedule of 1-6 days and at a total dose of 72 mg/kg; format: functional; procedure, shortened: as §2
Mus musculus [7] = experiment: In vivo antitumor activity against murine pancreatic adenocarcinoma and measured as % weight loss on a schedule of 3 days and at a total dose of 2 mg/kg; format: functional; procedure, shortened: as §2
Mus musculus [8] = experiment: In vivo antitumor activity against murine pancreatic adenocarcinoma and measured as number of deaths on a schedule of 3 days and at a total dose of 2 mg/kg; format: ADME, organism-based; parameters: dose 2 mg/kg; conditions: 72 h; procedure, shortened: as §2
Mus musculus [9] = experiment: In vivo antitumor activity against murine pancreatic adenocarcinoma and measured as number of deaths on a schedule of 3,5 days and at a total dose of 1 mg/kg; format: ADME, organism-based; parameters: dose 1 mg/kg; conditions: 120 h; procedure, shortened: as §2
Mus musculus [10] = experiment: Ratio of the median tumor weight in the treatment group over the median tumor weight in the control group on a schedule of 3,5 days and at a total dose of 1 mg/kg; format: functional; procedure, shortened: as §1
Mus musculus [11] = experiment: In vivo antitumor activity against murine pancreatic adenocarcinoma and measured as number of deaths on a schedule of 3,5 days and at a total dose of 1.6 mg/kg; format: ADME, organism-based; parameters: dose 1.6 mg/kg; conditions: 120 h; procedure, shortened: as §2
Mus musculus [12] = experiment: In vivo antitumor activity against murine pancreatic adenocarcinoma and measured as % weight loss on a schedule of 3,5 days and at a total dose of 1.6 mg/kg; format: functional; procedure, shortened: as §2
Mus musculus [13] = experiment: Ratio of the median tumor weight in the treatment group over the median tumor weight in the control group on a schedule of 3,5 days and at a total dose of 1.6 mg/kg; format: functional; procedure, shortened: as §1
Mus musculus [14] = experiment: In vivo antitumor activity against murine pancreatic adenocarcinoma and measured as % weight loss on a schedule of 3,5 days and at a total dose of 1 mg/kg; format: functional; procedure, shortened: as §2
Mus musculus [15] = experiment: Ratio of the median tumor weight in the treatment group over the median tumor weight in the control group on a schedule of 3 days and at a total dose of 2 mg/kg; format: functional; procedure, shortened: as §1
Mus musculus [16] = experiment: In vivo antitumor activity against murine pancreatic adenocarcinoma and measured as % weight loss on a schedule of 3,5,7 days and at a total dose of 36 mg/kg; format: functional
Procedure, shortened: (§3)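 Body weight loss was tracked in mice implanted with the Panc-03 murine pancreatic adenocarcinoma. Injections were given within 20 min of aqueous preparation from stock solutions, with chlorohydrins acidified using 0.05% citric acid.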

Mus musculus [17] = experiment: In vivo antitumor activity against murine pancreatic adenocarcinoma and measured as number of deaths on a schedule of 3,5,7 days and at a total dose of 36 mg/kg; format: ADME, organism-based; parameters: dose 36 mg/kg; conditions: 168 h; procedure, shortened: as §2
Mus musculus [18] = experiment: In vivo antitumor activity against murine pancreatic adenocarcinoma and measured as number of deaths on a schedule of 3,5,7 days and at a total dose of 9 mg/kg; format: ADME, organism-based; parameters: dose 9 mg/kg; conditions: 168 h; procedure, shortened: as §2
Mus musculus [19] = experiment: Ratio of the median tumor weight in the treatment group over the median tumor weight in the control group on a schedule of 3,5,7 days and at a total dose of 18 mg/kg; format: functional
Procedure, shortened: (§4)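 Mice bearing the drug-sensitive murine pancreatic adenocarcinoma Panc-03. Dosing solutions were made in water from stock solutions and injected within 20 min of preparation; chlorohydrins were acidified with 0.05% citric acid. T/C (%) = median tumor weight of the treated group ÷ median tumor weight of controls × 100, calculated when control median tumor weight reached 1 g.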

Mus musculus [20] = experiment: In vivo antitumor activity against murine pancreatic adenocarcinoma and measured as % weight loss 3,5,7 days and at a total dose of 9 mg/kg; format: functional; procedure, shortened: as §3
Mus musculus [21] = experiment: Ratio of the median tumor weight in the treatment group over the median tumor weight in the control group on a schedule of 3,5,7 days and at a total dose of 36 mg/kg; format: functional; procedure, shortened: as §4
Mus musculus [22] = experiment: In vivo antitumor activity against murine pancreatic adenocarcinoma and measured as number of deaths on a schedule of 3,5,7 days and at a total dose of 18 mg/kg; format: ADME, organism-based; parameters: dose 18 mg/kg; conditions: 168 h; procedure, shortened: as §2
Mus musculus [23] = experiment: Ratio of the median tumor weight in the treatment group over the median tumor weight in the control group on a schedule of 3,5,7 days and at a total dose of 9 mg/kg; format: functional; procedure, shortened: as §4
Mus musculus [24] = experiment: In vivo antitumor activity against murine pancreatic adenocarcinoma and measured as % weight loss on a schedule of 3,5,7 days and at a total dose of 18 mg/kg; format: functional; procedure, shortened: as §3
Mus musculus [25] = experiment: In vivo antitumor activity against murine pancreatic adenocarcinoma and measured as number of deaths on a schedule of 5-10 day and at a total dose of 270 mg/kg; format: ADME, organism-based; parameters: dose 270 mg/kg; procedure, shortened: as §2
Mus musculus [26] = experiment: In vivo antitumor activity against murine pancreatic adenocarcinoma and measured as % weight loss on a schedule of 5-10 day and at a total dose of 210 mg/kg; format: functional; procedure, shortened: as §2
Mus musculus [27] = experiment: In vivo antitumor activity against murine pancreatic adenocarcinoma and measured as % weight loss on a schedule of 5-10 day and at a total dose of 402 mg/kg; format: functional; procedure, shortened: as §2
Mus musculus [28] = experiment: In vivo antitumor activity against murine pancreatic adenocarcinoma and measured as % weight loss on a schedule of 5-10 day and at a total dose of 270 mg/kg; format: functional; procedure, shortened: as §2
Mus musculus [29] = experiment: Ratio of the median tumor weight in the treatment group over the median tumor weight in the control group on a schedule of 5-10 day and at a total dose of 402 mg/kg; format: functional
Procedure, shortened: (§5)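 Murine pancreatic adenocarcinoma Panc-03 tumors in mice. T/C is the median tumor weight of the treated group over that of controls, ×100, taken when control median tumor weight reaches 1 g. T/C ≤42% counts as significant antitumor activity. Dosing solutions were prepared aqueous from stock solutions and injected within 20 min.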

Mus musculus [30] = experiment: In vivo antitumor activity against murine pancreatic adenocarcinoma and measured as number of deaths on a schedule of 5-10 day and at a total dose of 210 mg/kg; format: ADME, organism-based; parameters: dose 210 mg/kg; procedure, shortened: as §2
Mus musculus [31] = experiment: Ratio of the median tumor weight in the treatment group over the median tumor weight in the control group on a schedule of 5-10 day and at a total dose of 270 mg/kg; format: functional; procedure, shortened: as §5
Mus musculus [32] = experiment: Ratio of the median tumor weight in the treatment group over the median tumor weight in the control group on a schedule of 5-10 day and at a total dose of 210 mg/kg; format: functional; procedure, shortened: as §1
Mus musculus [33] = experiment: In vivo antitumor activity against murine pancreatic adenocarcinoma and measured as number of deaths on a schedule of 5-10 day and at a total dose of 402 mg/kg; format: ADME, organism-based; parameters: dose 402 mg/kg; procedure, shortened: as §2

**Q.** Which results are given for `COc1ccc(C[C@H]2NC(=O)/C=C/C[C@@H]([C@H](C)[C@@H](O)[C@@H](Cl)c3cccc(C)c3)OC(=O)[C@H](CC(C)C)OC(=O)C(C)(C)CNC2=O)cc1Cl`?
**A.** T/C (Mus musculus [1]): 46%; Weight loss (Mus musculus [2]): 7%; T/C (Mus musculus [3]): 0%; Death (Mus musculus [4]): 0; Death (Mus musculus [5]): 0; IC50 (CCRF-CEM): 0.3 nM; Weight loss (Mus musculus [6]): 12%

**Q.** With `COc1ccc(C[C@H]2NC(=O)/C=C/C[C@@H]([C@H](C)[C@@H](O)[C@@H](Cl)c3ccc(CN4CCNCC4)cc3)OC(=O)[C@H](CC(C)C)OC(=O)C(C)(C)CNC2=O)cc1Cl.Cl.Cl` as the compound, how does the Weight loss (Mus musculus [7]) read?
**A.** Its Weight loss is -26%.

**Q.** And the Death (Mus musculus [8])?
**A.** Its Death is 2.

**Q.** And the Death (Mus musculus [9])?
**A.** The Death was 0.

**Q.** What about the T/C (Mus musculus [10]) of the same compound?
**A.** The T/C was 33%.

**Q.** What about the Death (Mus musculus [11]) of the same compound?
**A.** Its Death is 0.

**Q.** And the Weight loss (Mus musculus [12])?
**A.** The Weight loss was -16%.

**Q.** What about the T/C (Mus musculus [13]) of the same compound?
**A.** Its T/C is 0%.

**Q.** What about the IC50 (CCRF-CEM) of the same compound?
**A.** Its IC50 is 0.021 nM.

**Q.** What about the Weight loss (Mus musculus [14]) of the same compound?
**A.** Its Weight loss is -3%.

**Q.** And the T/C (Mus musculus [15])?
**A.** The T/C was 8%.

**Q.** What does the source list for `COc1ccc(C[C@H]2NC(=O)/C=C/C[C@@H]([C@H](C)[C@@H](O)[C@@H](Cl)c3ccc(COC(=O)CN)cc3)OC(=O)[C@H](CC(C)C)OC(=O)C(C)(C)CNC2=O)cc1Cl.Cl`?
**A.** Weight loss (Mus musculus [16]): -20%; Death (Mus musculus [17]): 3; Death (Mus musculus [18]): 0; T/C (Mus musculus [19]): 0%; Weight loss (Mus musculus [20]): -2%; T/C (Mus musculus [21]): 0%; Death (Mus musculus [22]): 0; T/C (Mus musculus [23]): 0%; IC50 (CCRF-CEM): 0.013 nM; Weight loss (Mus musculus [24]): -4%

**Q.** How did the Death (Mus musculus [25]) turn out when `COc1ccc(C[C@H]2NC(=O)/C=C/C[C@@H]([C@H](C)[C@@H](O)[C@@H](Cl)c3ccccc3)OC(=O)[C@H](CC(C)C)OC(=O)C(C)(C)CNC2=O)cc1Cl` was run?
**A.** The Death was 0.

**Q.** And the Weight loss (Mus musculus [26])?
**A.** Its Weight loss is -5%.

**Q.** What about the Weight loss (Mus musculus [27]) of the same compound?
**A.** The Weight loss was -6%.

**Q.** And the Weight loss (Mus musculus [28])?
**A.** Its Weight loss is -5%.

**Q.** And the T/C (Mus musculus [29])?
**A.** The T/C was 0%.

**Q.** What about the Death (Mus musculus [30]) of the same compound?
**A.** Its Death is 0.

**Q.** And the T/C (Mus musculus [31])?
**A.** Its T/C is 0%.

**Q.** And the T/C (Mus musculus [32])?
**A.** Its T/C is 0%.

**Q.** And the Death (Mus musculus [33])?
**A.** Its Death is 0.
